Data as given in ChEMBL document CHEMBL2151038, “Synthesis, characterization and biological evaluation of some novel 2,4-thiazolidinediones as potential cytotoxic, antimicrobial and antihyperglycemic agents” (Bioorg Med Chem Lett, 2012).
In brackets after ≈: the same amount, converted by molar mass.

How the values were obtained:
Candida albicans = experiment: Antifungal activity against Candida albicans NCIM 3102 after 48 hrs by NCCLS agar well diffusion method; assay type: functional; conditions: NCIM 3102, 48 h
Method in brief: (§1)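 Spore suspensions in sterile distilled water adjusted to 10⁶ CFU/mL, 0.1 mL spread on potato-dextrose agar. 6 mm wells received 0.1 mL compound in 1% DMSO (final 16–512 µg/mL). Controls: 1% DMSO and ketoconazole (16 µg/mL). Triplicate plates, 48 h at 28 ± 0.2 °C. MIC = lowest concentration completely inhibiting growth.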

Staphylococcus aureus = experiment: Antibacterial activity against Staphylococcus aureus NCIM 2079 after 24 hrs by NCCLS agar well diffusion method; assay type: functional; conditions: NCIM 2079, 24 h
Method in brief: (§2)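 Nutrient agar seeded with 0.1 mL bacterial suspension (10⁵ CFU/mL in 0.85% saline). 6 mm wells filled with 0.1 mL compound. Plates in triplicate, 37 ± 0.5 °C for 24 h. MIC = lowest concentration giving complete growth inhibition.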

Micrococcus luteus = experiment: Antibacterial activity against Micrococcus luteus NCIM 2155 after 24 hrs by NCCLS agar well diffusion method; assay type: functional; conditions: NCIM 2155, 24 h; method in brief: as §2
[1] = Toxicity in mouse assessed as changes in vital functions; assay type: organism-based; conditions: in vivo
Rattus norvegicus [2] = experiment: Antihyperglycemic activity in po dosed streptozotocin-induced type 2 diabetic Wistar albino rat assessed as reduction in plasma glucose level by glucometer; assay type: functional, organism-based
Method in brief: (§3)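 Wistar albino rats of either sex, 150–200 g, fasted 16 h. Diabetes induced by nicotinamide 150 mg/kg, then STZ 65 mg/kg in citrate buffer pH 4.5. Glucose confirmed after 48 h. Groups of six. Oral dosing as 0.25% sodium CMC suspension at 10, 30 or 50 mg/kg. Rosiglitazone was the reference. Retro-orbital plasma glucose measured by glucometer before dosing and at 1, 2, 4, 6, 8, 12 and 24 h. Results as mean ± SEM, compared by ANOVA, t-test and Dunnett's test.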

Bacillus subtilis = experiment: Antibacterial activity against Bacillus subtilis NCIM 2063 after 24 hrs by NCCLS agar well diffusion method; assay type: functional; conditions: NCIM 2063, 24 h; method in brief: as §2
Rattus norvegicus [3] = experiment: Antihyperglycemic activity in streptozotocin-induced type 2 diabetic Wistar albino rat assessed as reduction in plasma glucose level at 30 mg/kg, po by glucometer; assay type: functional; method in brief: as §3
Pseudomonas aeruginosa = experiment: Antibacterial activity against Pseudomonas aeruginosa NCIM 2036 after 24 hrs by NCCLS agar well diffusion method; assay type: functional; conditions: NCIM 2036, 24 h; method in brief: as §2
Artemia salina = experiment: Cytotoxicity in brine shrimps larvae assessed as mortality after 24 hrs; assay type: functional; conditions: read-out: ED50 (the source's name)
Method in brief: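 Artemia salina nauplii hatched 38 h under constant aeration in sterile brine (sea salt 38 g/L, pH 8.5 with 1 N NaOH). Ten nauplii per vial were exposed to a range of compound concentrations at 37 °C for 24 h under incandescent light, alongside vehicle-treated controls. Survivors were counted, % lethality was taken from mean survivors versus control, and ED50 came from probit analysis.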

Aspergillus oryzae = experiment: Antifungal activity against Aspergillus oryzae NCIM 643 after 48 hrs by NCCLS agar well diffusion method; assay type: functional; conditions: NCIM 643, 48 h; method in brief: as §1
Escherichia coli = experiment: Antibacterial activity against Escherichia coli NCIM 2065 after 24 hrs by NCCLS agar well diffusion method; assay type: functional; conditions: NCIM 2065, 24 h; method in brief: as §2
Klebsiella pneumoniae = experiment: Antibacterial activity against Klebsiella pneumoniae NCIM 5082 after 24 hrs by NCCLS agar well diffusion method; assay type: functional; conditions: NCIM 5082, 24 h; method in brief: as §2
Rattus norvegicus [4] = experiment: Antihyperglycemic activity in streptozotocin-induced type 2 diabetic Wistar albino rat assessed as reduction in plasma glucose level at 50 mg/kg, po by glucometer; assay type: functional; method in brief: as §3
Rattus norvegicus [5] = experiment: Antihyperglycemic activity in streptozotocin-induced type 2 diabetic Wistar albino rat assessed as reduction in plasma glucose level at 10 mg/kg, po by glucometer; assay type: functional; method in brief: as §3
Aspergillus niger = experiment: Antifungal activity against Aspergillus niger NCIM 548 after 48 hrs by NCCLS agar well diffusion method; assay type: functional; conditions: NCIM 548, 48 h; method in brief: as §1
Penicillium chrysogenum = experiment: Antifungal activity against Penicillium chrysogenum NCIM 738 after 48 hrs by NCCLS agar well diffusion method; assay type: functional; conditions: NCIM 738, 48 h; method in brief: as §1
Bacillus pumilus = experiment: Antibacterial activity against Bacillus pumilus NCIM 2327 after 24 hrs by NCCLS agar well diffusion method; assay type: functional; conditions: NCIM 2327, 24 h; method in brief: as §2
Proteus vulgaris = experiment: Antibacterial activity against Proteus vulgaris NCIM 2813 after 24 hrs by NCCLS agar well diffusion method; assay type: functional; conditions: NCIM 2813, 24 h; method in brief: as §2

Row | SMILES | MIC (Candida albicans) [mg/L] | MIC (Staphylococcus aureus) [mg/L] | MIC (Micrococcus luteus) [mg/L] | MTD [1] [mg/kg] | Activity (Rattus norvegicus [2]) | MIC (Bacillus subtilis) [mg/L] | Activity (Rattus norvegicus [3]) [mg/dL] | MIC (Pseudomonas aeruginosa) [mg/L] | EC50 (Artemia salina) [mg/L] | MIC (Aspergillus oryzae) [mg/L] | MIC (Escherichia coli) [mg/L] | MIC (Klebsiella pneumoniae) [mg/L] | Activity (Rattus norvegicus [4]) [mg/dL] | Activity (Rattus norvegicus [5]) [mg/dL] | MIC (Aspergillus niger) [mg/L] | MIC (Penicillium chrysogenum) [mg/L] | MIC (Bacillus pumilus) [mg/L] | MIC (Proteus vulgaris) [mg/L]
1 | O=C1NC(=O)/C(=C/c2ccc(/C=C/C(=O)c3ccc(O)cc3)cc2)S1 | 512 (≈ 1460 µM) | 128 (≈ 364 µM) | 256 (≈ 729 µM) | 2000 | Dose-dependent effect | 256 (≈ 729 µM) | 30.21 | 512 (≈ 1460 µM) | 36.2 (≈ 103 µM) | 256 (≈ 729 µM) | 128 (≈ 364 µM) | 128 (≈ 364 µM) | 37.12 | 21.83 | 256 (≈ 729 µM) | 512 (≈ 1460 µM) | 128 (≈ 364 µM) | 512 (≈ 1460 µM)
2 | O=C1NC(=O)/C(=C/c2ccc(/C=C/C(=O)c3ccc(O)cc3O)cc2)S1 | 256 (≈ 697 µM) | 256 (≈ 697 µM) | 512 (≈ 1390 µM) | 2000 | Dose-dependent effect | 256 (≈ 697 µM) | 33.72 | 256 (≈ 697 µM) | 49.2 (≈ 134 µM) | 256 (≈ 697 µM) | 256 (≈ 697 µM) | 256 (≈ 697 µM) | 41.67 | 26.86 | 256 (≈ 697 µM) | 256 (≈ 697 µM) | 256 (≈ 697 µM) | 256 (≈ 697 µM)
3 | O=C1NC(=O)/C(=C/c2ccc(/C=C/C(=O)c3cccc([N+](=O)[O-])c3)cc2)S1 | 512 (≈ 1350 µM) | 128 (≈ 337 µM) | 256 (≈ 673 µM) | 2000 | Dose-dependent effect | 256 (≈ 673 µM) | 14.72 | 128 (≈ 337 µM) | 56.1 (≈ 147 µM) | 128 (≈ 337 µM) | 128 (≈ 337 µM) | 256 (≈ 673 µM) | 16.56 | 11.18 | 256 (≈ 673 µM) | 256 (≈ 673 µM) | 256 (≈ 673 µM) | 512 (≈ 1350 µM)
4 | O=C1NC(=O)/C(=C/c2ccc(/C=C/C(=O)c3ccc(F)cc3)cc2)S1 | 32 (≈ 90.6 µM) | 32 (≈ 90.6 µM) | 32 (≈ 90.6 µM) | 2000 | Dose-dependent effect | 16 (≈ 45.3 µM) | 25.67 | 16 (≈ 45.3 µM) | 4.32 (≈ 12.2 µM) | 32 (≈ 90.6 µM) | 16 (≈ 45.3 µM) | 16 (≈ 45.3 µM) | 33.12 | 22.74 | 32 (≈ 90.6 µM) | 16 (≈ 45.3 µM) | 16 (≈ 45.3 µM) | 32 (≈ 90.6 µM)
5 | COc1cccc(C(=O)/C=C/c2ccc(/C=C3\SC(=O)NC3=O)cc2)c1 | 128 (≈ 350 µM) | 128 (≈ 350 µM) | 256 (≈ 701 µM) | 2000 | Dose-dependent effect | 128 (≈ 350 µM) | 28.73 | 128 (≈ 350 µM) | 18.7 (≈ 51.2 µM) | 256 (≈ 701 µM) | 128 (≈ 350 µM) | 128 (≈ 350 µM) | 34.61 | 16.41 | 64 (≈ 175 µM) | 256 (≈ 701 µM) | 128 (≈ 350 µM) | 256 (≈ 701 µM)
6 | Cc1ccc(O)c(C(=O)/C=C/c2ccc(/C=C3\SC(=O)NC3=O)cc2)c1 | 128 (≈ 350 µM) | 256 (≈ 701 µM) | 512 (≈ 1400 µM) | 2000 | Dose-dependent effect | 128 (≈ 350 µM) | 37.03 | 256 (≈ 701 µM) | 39.4 (≈ 108 µM) | 64 (≈ 175 µM) | 128 (≈ 350 µM) | 128 (≈ 350 µM) | 42.13 | 31.76 | 128 (≈ 350 µM) | 64 (≈ 175 µM) | 256 (≈ 701 µM) | 512 (≈ 1400 µM)
7 | Cc1ccc(C(=O)/C=C/c2ccc(/C=C3\SC(=O)NC3=O)cc2)cc1 | 256 (≈ 733 µM) | 32 (≈ 91.6 µM) | 64 (≈ 183 µM) | 2000 | Dose-dependent effect | 32 (≈ 91.6 µM) | 21.81 | 32 (≈ 91.6 µM) | 19.7 (≈ 56.3 µM) | 64 (≈ 183 µM) | 32 (≈ 91.6 µM) | 64 (≈ 183 µM) | 28.72 | 17.66 | 256 (≈ 733 µM) | 64 (≈ 183 µM) | 32 (≈ 91.6 µM) | 64 (≈ 183 µM)
8 | O=C1NC(=O)/C(=C/c2ccc(/C=C/C(=O)c3ccc(Cl)cc3)cc2)S1 | 64 (≈ 173 µM) | 32 (≈ 86.5 µM) | 64 (≈ 173 µM) | 2000 | Dose-dependent effect | 32 (≈ 86.5 µM) | 32.38 | 32 (≈ 86.5 µM) | 12.1 (≈ 32.6 µM) | 64 (≈ 173 µM) | 32 (≈ 86.5 µM) | 16 (≈ 43.3 µM) | 36.17 | 26.74 | 64 (≈ 173 µM) | 64 (≈ 173 µM) | 16 (≈ 43.3 µM) | 32 (≈ 86.5 µM)
9 | O=C1NC(=O)/C(=C/c2ccc(/C=C/C(=O)c3cccnc3)cc2)S1 | 128 (≈ 381 µM) | 128 (≈ 381 µM) | 128 (≈ 381 µM) | 2000 | Dose-dependent effect | 128 (≈ 381 µM) | 27.86 | 128 (≈ 381 µM) | 31.4 (≈ 93.4 µM) | 128 (≈ 381 µM) | 128 (≈ 381 µM) | 128 (≈ 381 µM) | 31.81 | 19.04 | 256 (≈ 761 µM) | 256 (≈ 761 µM) | 128 (≈ 381 µM) | 256 (≈ 761 µM)
10 | Nc1ccc(C(=O)/C=C/c2ccc(/C=C3\SC(=O)NC3=O)cc2)cc1 | 128 (≈ 365 µM) | 128 (≈ 365 µM) | 256 (≈ 731 µM) | 2000 | Dose-dependent effect | 128 (≈ 365 µM) | 24.72 | 64 (≈ 183 µM) | 28.8 (≈ 82.2 µM) | 128 (≈ 365 µM) | 128 (≈ 365 µM) | 128 (≈ 365 µM) | 29.87 | 21.34 | 128 (≈ 365 µM) | 256 (≈ 731 µM) | 128 (≈ 365 µM) | 256 (≈ 731 µM)
11 | O=C1NC(=O)/C(=C/c2ccc(/C=C/C(=O)c3cc(O)ccc3O)cc2)S1 | 128 (≈ 348 µM) | 256 (≈ 697 µM) | 512 (≈ 1390 µM) | 2000 | Dose-dependent effect | 512 (≈ 1390 µM) | 38.86 | 512 (≈ 1390 µM) | 46.7 (≈ 127 µM) | 256 (≈ 697 µM) | 256 (≈ 697 µM) | 256 (≈ 697 µM) | 47.73 | 30.74 | 256 (≈ 697 µM) | 128 (≈ 348 µM) | 256 (≈ 697 µM) | 512 (≈ 1390 µM)
12 | O=C1NC(=O)/C(=C/c2ccc(/C=C/C(=O)c3cccc(Cl)c3)cc2)S1 | 128 (≈ 346 µM) | 64 (≈ 173 µM) | 64 (≈ 173 µM) | 2000 | Dose-dependent effect | 64 (≈ 173 µM) | 15.42 | 32 (≈ 86.5 µM) | 24.8 (≈ 67.1 µM) | 64 (≈ 173 µM) | 64 (≈ 173 µM) | 64 (≈ 173 µM) | 21.83 | 11.71 | 64 (≈ 173 µM) | 64 (≈ 173 µM) | 64 (≈ 173 µM) | 32 (≈ 86.5 µM)
